# pIC50: −log10 of the molar value.
# How the values were obtained:
# [1] = tested on: Trypanosoma congolense; assay: Trypanocidal activity against Trypanosoma congolense assessed as reduction in intracellular ATP production incubated for 72 hrs by CellTiter-Glo luminescent cell viability assay; type: functional, organism-based
# Method in brief: (§1)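 Bloodstream trypanosomes in 96-well culture were exposed to compound in 5-fold serial dilutions from 25 µg/mL to 1.6 ng/mL for 72 h. Seeding and temperature: T. b. brucei, T. b. gambiense and T. b. rhodesiense at 5×10^3 cells/mL and 37 °C; T. evansi at 1×10^4 cells/mL and 37 °C; T. congolense at 2×10^5 cells/mL and 33 °C. Viability was read as intracellular ATP by CellTiter-Glo luminescence. Three replicates; IC50 calculated.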
# [2] = tested on: Trypanosoma brucei gambiense; assay: Trypanocidal activity against Trypanosoma brucei gambiense assessed as reduction in intracellular ATP production incubated for 72 hrs by CellTiter-Glo luminescent cell viability assay; type: functional, organism-based; method in brief: as §1
# [3] = tested on: Trypanosoma evansi; assay: Trypanocidal activity against Trypanosoma evansi assessed as reduction in intracellular ATP production incubated for 72 hrs by CellTiter-Glo luminescent cell viability assay; type: functional, organism-based; method in brief: as §1
# [4] = Selectivity index, ratio of IC50 for cytotoxicity against bovine MDBK cells to IC50 for Trypanocidal activity against Trypanosoma brucei gambiense; conditions: cattle
# [5] = tested on: Trypanosoma brucei rhodesiense; assay: Trypanocidal activity against Trypanosoma brucei rhodesiense assessed as reduction in intracellular ATP production incubated for 72 hrs by CellTiter-Glo luminescent cell viability assay; type: functional, organism-based; method in brief: as §1
# [6] = tested on: Trypanosoma brucei brucei; assay: Trypanocidal activity against Trypanosoma brucei brucei assessed as reduction in intracellular ATP production incubated for 72 hrs by CellTiter-Glo luminescent cell viability assay; type: functional, organism-based; method in brief: as §1
# [7] = Selectivity index, ratio of IC50 for cytotoxicity against bovine MDBK cells to IC50 for Trypanocidal activity against Trypanosoma congolense
# [8] = Selectivity index, ratio of IC50 for cytotoxicity against bovine MDBK cells to IC50 for Trypanocidal activity against Trypanosoma brucei rhodesiense
# [9] = Selectivity index, ratio of IC50 for cytotoxicity against bovine MDBK cells to IC50 for Trypanocidal activity against Trypanosoma evansi
# [10] = Selectivity index, ratio of IC50 for cytotoxicity against bovine MDBK cells to IC50 for Trypanocidal activity against Trypanosoma brucei brucei; conditions: cattle
# [11] = tested on: MDBK cells (Bos taurus); assay: Cytotoxicity against bovine MDBK cells assessed as reduction in cell viability incubated for 72 hrs by CCK8 assay
SMILES,pIC50 [1],pIC50 [2],pIC50 [3],selectivity ratio [4],pIC50 [5],pIC50 [6],selectivity ratio [7],selectivity ratio [8],selectivity ratio [9],selectivity ratio [10],pIC50 [11]
COc1ccccc1-c1coc(-c2cccc(OC)c2OC)n1,5.03,4.41,4.42,> 8.3,4.50,4.42,> 34,> 10,> 8.5,> 8.4,< 3.49
CC(=O)Oc1ccc(OC(C)=O)c(-c2cnc(-c3ccccc3)o2)c1,5.41,4.38,4.72,0.23,4.19,4.78,2.4,0.15,0.51,0.58,5.02
CC(=O)Oc1ccc(OC(C)=O)c(-c2cnc(-c3cc(OC(C)=O)ccc3OC(C)=O)o2)c1,4.77,4.30,4.35,0.6,4.32,4.45,1.8,0.63,0.67,0.85,4.52
COc1cccc(-c2ncc(-c3ccccc3N(C)C)o2)c1OC,5.34,4.45,4.61,> 8.8,4.63,4.69,> 66,> 13,> 12,> 15,< 3.51
COc1ccccc1-c1cnc(-c2c(OC)cccc2OC)o1,5.28,4.61,4.66,1.5,4.74,4.71,7.1,2,1.7,1.9,4.42
COc1cccc(-c2ncc(-c3ccccc3[N+](=O)[O-])o2)c1OC,5.08,4.20,4.31,> 4.8,4.25,4.30,> 36,> 5.4,> 6.3,> 6.2,< 3.51
COc1ccc(-c2cnc(-c3ccc(OC)c(OC)c3OC)o2)c(OC)c1OC,4.79,4.39,4.22,0.98,4.50,4.42,2.4,1.3,0.66,1.1,4.40
COc1cccc(-c2cnc(-c3cccc(OC)c3OC)o2)c1,4.99,4.13,4.17,1.3,4.12,4.12,9.3,1.3,1.4,1.3,4.02
Oc1ccccc1-c1nnc(-c2cccc(O)c2O)o1,6.17,5.72,6.09,3.1,5.72,5.72,8.8,3.1,7.2,3.1,5.23
CC(=O)Oc1ccc(OC(C)=O)c(-c2ncc(-c3ccccc3OC(C)=O)o2)c1,4.84,4.26,4.47,1.2,4.25,4.47,4.4,1.1,1.9,1.9,4.19
COc1cccc(-c2cnc(-c3cccc(OC)c3OC)o2)c1OC,4.58,4.16,4.18,1.3,4.15,4.15,3.4,1.3,1.4,1.3,4.04
